Results published in PMC5984530 (Proceedings of the National Academy of Sciences of the …, 2018).
Where a chain is given by its changes, count along the chain named.

Tests used:
[1] = target: T1, HlCHIL1 protein (Humulus lupulus, UniProt A0A2U7XUH7); assay: Differential scanning fluorimetry; assay type: binding; conditions: for binding to CHIL1 protein (in words): wild-type HlCHIL1, differential scanning fluorimetry; for ΔTmmax: wild-type HlCHIL1, thermal shift dose-response
T1 sequence (A0A2U7XUH7 1-214): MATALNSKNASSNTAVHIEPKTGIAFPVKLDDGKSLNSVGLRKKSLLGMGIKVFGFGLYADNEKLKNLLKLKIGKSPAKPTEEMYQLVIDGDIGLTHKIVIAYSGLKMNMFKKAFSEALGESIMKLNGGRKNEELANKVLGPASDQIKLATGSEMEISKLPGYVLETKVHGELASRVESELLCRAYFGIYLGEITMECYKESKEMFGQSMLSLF
Procedure, shortened: (§1)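 Purified HlCHIL protein (wild-type or point mutant), 5 μM, was mixed with Protein Thermal Shift buffer and dye. Test ligand was serially diluted from 250 μM to 0.12 μM (12 points). Melting was followed on a real-time PCR instrument. Kd and ΔTmmax were fitted from the dose–response of thermal shift against ligand concentration.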

[2] = target: T2, CHIL2 (Humulus lupulus, UniProt A0A2U7XUE3); assay: Protein-metabolite interaction assay; assay type: binding; conditions: same incubation conditions, 8 h at 4 °C
T2 sequence (A0A2U7XUE3 1-209): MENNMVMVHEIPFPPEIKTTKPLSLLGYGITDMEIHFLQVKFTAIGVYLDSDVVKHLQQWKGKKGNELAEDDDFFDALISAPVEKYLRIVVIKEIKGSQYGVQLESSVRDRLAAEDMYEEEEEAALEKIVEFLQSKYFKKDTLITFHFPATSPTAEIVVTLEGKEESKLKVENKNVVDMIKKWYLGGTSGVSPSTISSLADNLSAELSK

[3] = target: T3, CHIL1^A143F (Humulus lupulus, UniProt A0A2U7XUH7, A143F); assay: Differential scanning fluorimetry binding assay with CHIL1 A143F mutant; conditions: thermal shift dose-response
T3 sequence (A0A2U7XUH7 1-214 A143F): T1 sequence (A0A2U7XUH7 1-214) with A143F
Procedure, shortened: as §1

[4] = target: T4, CHIL1^V139F (Humulus lupulus, UniProt A0A2U7XUH7, V139F); assay: Differential scanning fluorimetry binding assay with CHIL1 V139F mutant
T4 sequence (A0A2U7XUH7 1-214 V139F): T1 sequence (A0A2U7XUH7 1-214) with V139F
Procedure, shortened: as §1

[5] = target: T5, His-tagged CHIL1 (Humulus lupulus, UniProt A0A2U7XUH7); assay: Protein-metabolite interaction assay; assay type: binding
T5 sequence (A0A2U7XUH7 1-214): T1 sequence (A0A2U7XUH7 1-214)
Procedure, shortened: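 His-tagged CHIL1 was expressed in E. coli BL21 and purified by Ni-NTA. Protein (30 μg) was incubated for 8 h at 4 °C with yeast extract (about 200 μM N/NC, 5 μM DMX) in 50 mM Tris·HCl pH 7.5 with 20% methanol. Protein was captured on MagneHis Ni beads. Bead-bound and supernatant compounds were extracted with ethyl acetate and measured by LC-QQQ-MS/MS (MRM 341.0→165.0). Beads alone were the control; n = 3.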

[6] = target: T6, CHIL1^V139F/A143F (Humulus lupulus, UniProt A0A2U7XUH7, A143F/V139F); assay type: binding; conditions: thermal shift dose-response
T6 sequence (A0A2U7XUH7 1-214 V139F/A143F): T1 sequence (A0A2U7XUH7 1-214) with V139F, A143F

[7] = target: T7, CHS_H1 (Humulus lupulus, UniProt Q9FEY5); assay: In vitro chalcone synthase assay, kinetic parameters, CHS_H1 alone; assay type: biochemical; conditions: 2 μg CHS_H1; other substrate fixed: 150 μM malonyl-CoA or 40 μM p-coumaroyl-CoA
T7 sequence (Q9FEY5 1-389): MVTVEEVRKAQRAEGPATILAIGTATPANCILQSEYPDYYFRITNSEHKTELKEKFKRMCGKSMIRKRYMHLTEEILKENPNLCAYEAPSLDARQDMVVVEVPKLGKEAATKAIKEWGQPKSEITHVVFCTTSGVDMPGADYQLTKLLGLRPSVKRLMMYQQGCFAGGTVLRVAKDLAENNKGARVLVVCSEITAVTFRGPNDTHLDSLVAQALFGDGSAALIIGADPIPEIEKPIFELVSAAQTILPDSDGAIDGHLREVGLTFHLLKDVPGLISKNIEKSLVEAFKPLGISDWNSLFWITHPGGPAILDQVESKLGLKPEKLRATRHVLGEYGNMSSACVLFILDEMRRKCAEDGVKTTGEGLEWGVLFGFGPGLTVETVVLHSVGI
Procedure, shortened: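 Purified recombinant CHS_H1 (2 μg) was run in standard reactions: 50 mM Tris·HCl pH 7, 0.1 mg/mL BSA, 30 °C, 60 min. One substrate was fixed (40 μM p-coumaroyl-CoA or 150 μM malonyl-CoA) while the other was varied. Products were extracted and quantified. Apparent Km came from Hanes plots; n = 3, means ± SD.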

CC(C)=CCc1c(O)cc2c(c1O)C(=O)C[C@@H](c1ccc(O)cc1)O2 [6PN, 6-prenylnaringenin]
binding to CHIL1 protein (in words) [1]: no such binding could be detected

CC(C)=CCc1c(O)cc(O)c2c1O[C@H](c1ccc(O)cc1)CC2=O [8PN, 8-prenylnaringenin]
binding to CHIL1 protein (in words) [1]: no such binding could be detected | CHIL2-associated compound (in words) [2]: no CHIL2-associated DMX or 8PN were detected

CC(C)=CCc1c(O)cc(O)c(C(=O)/C=C/c2ccc(O)cc2)c1O [DMX, demethylxanthohumol]
ΔTmmax [3]: 10.87 °C | Kd [4]: 10 µM | ΔTmmax ([4]; CHIL1^V139F, thermal shift dose-response): 10.15 °C | enrichment of DMX levels by CHIL1 protein (bound vs solution) ([5]; incubation 8 h at 4 °C with yeast extract (DMX/6PN/8PN)): 14.2 fold | ratio of (DMX)/(total DMX) in CHIL1-bound chemical mixture ([5]; incubation 8 h at 4 °C, n = 3): 19.7% | ratio of (DMX)/(total DMX) in solution ([5]; supernatant, incubation 8 h at 4 °C): 1.39% | ΔTmmax [6]: 5.26 °C | Kd [1]: 25.1 µM | ΔTmmax [1]: 10.23 °C | CHIL2-associated compound (in words) [2]: no CHIL2-associated DMX or 8PN were detected

CC(C)(COP(=O)(O)OP(=O)(O)OC[C@H]1O[C@@H](n2cnc3c(N)ncnc32)[C@H](O)[C@@H]1OP(=O)(O)O)[C@@H](O)C(=O)NCCC(=O)NCCSC(=O)CC(=O)O [Malonyl-CoA]
Kcat [7]: 0.24 ± 0.03 s^−1 × 10^−3 | Km [7]: 10.1 ± 2.99 µM

O=C1C[C@@H](c2ccc(O)cc2)Oc2cc(O)cc(O)c21 [N, naringenin]
binding to CHIL1 protein (in words) [1]: no such binding could be detected

COc1cc(O)c(CC=C(C)C)c(O)c1C(=O)/C=C/c1ccc(O)cc1 [XN, 3′-prenyl-6′-O-methylchalconaringenin]
binding to CHIL1 protein (in words) [1]: no such binding could be detected

CCCCCCCCCCCC(=O)O [lauric acid]
ΔTmmax [1]: 5.0 °C

CCCCCCCCCCCCCC(=O)O [myristic acid]
Kd [1]: 3.45 µM | ΔTmmax [1]: 3.55 °C

CC(C)(COP(=O)(O)OP(=O)(O)OC[C@H]1O[C@@H](n2cnc3c(N)ncnc32)[C@H](O)[C@@H]1OP(=O)(O)O)[C@@H](O)C(=O)NCCC(=O)NCCSC(=O)/C=C/c1ccc(O)cc1 [p-Coumaroyl-CoA]
Kcat [7]: 0.21 ± 0.02 s^−1 × 10^−3 | Km [7]: 4.82 ± 0.99 µM
